# This is a sample that favours compounds with a hit; in the whole collection about 9.8% have one here.
# WT yeast gro inh = growth inhibition of WT yeast, mitochondrial fusion screen; inhibition, % at 10 µM; AID 1362; mitochondrial fusion phenotypic screen, WT strain; 190,000 tested, 2.1% active; in the data active = inhibition above about 58%; tested in S. cerevisiae
# Calpain2 inh = inhibitors of pig calpain II | purified calpain II, fluorogenic peptide substrate, 30 min | AID 1236 | 220,000 tested, 0.37% active | inhibition, % at 16 µM;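 active = inhibition above about 50%, limit read from the data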
# Rad51 HR inh = Rad51 (human) homologous recombination inhibition. Q06609. hRad51 DNA strand exchange, fluorescence dequenching. inhibition, % at 10 µM. 200,000 tested, 0.085% active. AID 1385;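 active = inhibition above 40% at the single screening dose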;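 also: 0% = DMSO control wells and 100% = blanks with heterologous ssDNA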
#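 System: human Rad51 nucleoprotein filaments preassembled on unlabelled ssDNA. Reagent: labelled 47-mer dsDNA for strand exchange. Schedule: 30-min compound preincubation and 15-min exchange, both room temperature. Measured by: FRET fluorescence dequenching, excitation 485 nm, emission 520 nm. Read-out: Fluorescence-based percent inhibition, control- and blank-normalised. Benchmarks: plate controls and plate blanks.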
# L major viab = reduces viability of Leishmania major promastigotes; resazurin fluorescence viability; inhibition, % at 10 µM; 200,000 tested, 9% active; AID 1063; in the data active = inhibition above about 50%;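 also: promastigotes grown with compound for 44 hours at 28 °C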
# PMI activator = activators of human phosphomannose isomerase; 190,000 tested, 0.005% active; activation factor at 20 µM; purified human PMI, coupled resazurin fluorescence, 20 min; hits give high values; 1 = vehicle control, 0 substrate-free wells; AID 1214;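 active = activation factor of 2 or more at 20 µM, relative to plate controls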
# Target sequence (P34949 whole entry, looked up): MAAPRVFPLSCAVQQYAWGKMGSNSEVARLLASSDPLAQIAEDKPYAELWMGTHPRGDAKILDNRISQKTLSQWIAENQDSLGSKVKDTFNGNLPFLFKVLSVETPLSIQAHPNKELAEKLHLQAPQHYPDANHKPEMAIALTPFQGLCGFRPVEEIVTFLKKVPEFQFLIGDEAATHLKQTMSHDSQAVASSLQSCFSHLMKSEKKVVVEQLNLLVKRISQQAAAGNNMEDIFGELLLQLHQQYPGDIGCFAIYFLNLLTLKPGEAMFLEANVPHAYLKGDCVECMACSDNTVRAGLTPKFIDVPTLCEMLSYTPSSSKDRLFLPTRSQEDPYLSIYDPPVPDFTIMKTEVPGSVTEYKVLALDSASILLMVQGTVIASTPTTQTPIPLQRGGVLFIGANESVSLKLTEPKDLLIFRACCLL
# PMI act hi M6P = activators of human phosphomannose isomerase at near-saturating mannose 6-phosphate | P34949 | coupled PMI enzyme assay, resazurin fluorescence, 20 min; hits give high values; 1 = untreated enzyme, 0 = substrate-free blank | activation factor at 20 µM | 190,000 tested, 0.34% active;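 active = activation factor of 2 or more at 20 µM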
#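 Material: human phosphomannose isomerase with PGI, G6PDH, diaphorase coupling enzymes; amount: PMI at 15 ng/mL final; also added: Mannose-6-phosphate 1.0 mM (near-saturating) plus 0.22 mM NADP+; incubation: enzyme reaction with compound 20 min at room temperature; signal: resorufin fluorescence (Ex 544/Em 590 nm) from resazurin via diaphorase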
# * hit, by the source's call; · = no result given.
SMILES,WT yeast gro inh,Calpain2 inh,Rad51 HR inh,L major viab,PMI activator,PMI act hi M6P
CN1C2CCC1/C(=C\c1ccc(F)cc1)C(=O)/C2=C/c1ccc(F)cc1,-25,27,-10,75*,0.9,0.9
O=[N+]([O-])c1ccccc1/C=C/C=N/Nc1ccc(S(=O)(=O)Nc2ccc(Cl)cc2)cc1[N+](=O)[O-],3,-63,-1,67*,1,0.9
CCOc1ccc(-n2c(-c3ccc(Br)cc3)c[n+]3c2CCCCC3)cc1,23,12,-20,101*,1.2,1
CCCC[C@@H]1CNC(=S)N1CCc1cccc(F)c1,65*,-12,2,1,0.9,0.9
Cc1cccc(-c2noc(CN(C(=O)c3c(-c4ccccc4Cl)noc3C)C(C)C)n2)c1,38,16,3,16,0.9,0.9
Cc1cc(C)n2nc(SC(C)C(=O)Nc3ccc(Cl)cn3)nc2n1 (stereo not drawn),-23,-12,-10,5,0.8,0.8
COc1cc2c(cc1NC(=O)c1cc(-c3ccccn3)nc3ccccc13)oc1ccccc12,19,-43,3,4,0.9,1
Cc1ccsc1/C=N/NC(=O)C1C(=O)NCC1c1ccccc1 (stereo not drawn),·,-13,-3,·,·,·
CC1=C(CC(=O)c2ccccc2)C(=O)c2ccccc2C1=O,33,-38,·,94*,1.2,1.1
Cc1nc(NCCCn2ccnc2)c2oc3ccccc3c2n1,-28,-2,6,88*,1.1,1.1
O=C(N/N=C/C(Br)=C/c1ccccc1)NC1CCCCC1,90*,11,·,3,1.1,1
O=C1C(Cl)=C(Nc2ccc(O)cc2)C(=O)c2ccccc21,·,14,·,·,·,·
Cc1cccc(NC(=S)N/N=C(\c2ccccc2)C(C)C)c1,73*,25,1,22,0.8,0.9
C=CCn1c(SCC(=O)N2CCc3ccccc3C2)nnc1-c1ccncc1,-12,5,3,1,0.9,1
CN1C(N)=NC(=O)/C1=C/c1ccccc1F,-4,40,-3,3,0.9,0.9
Cn1c(-c2ccc(Br)cc2)cnc1NCc1cccnc1,-2,-13,-6,100*,1,1
CC1CN(c2nc(-c3ccc(Br)cc3)nnc2-c2ccccc2)CC(C)N1 (stereo not drawn),38,23,·,90*,1,0.9
CCOc1c(Cl)cc(CNCC(C)C)cc1Cl,16,26,-2,68*,·,·
CN1CCN(CCCCOc2ccc(F)cc2)CC1,-2,-11,5,-5,0.9,1
CC(C)C(OC(=O)/C=C/c1ccc2c(c1)OCO2)C(=O)NC(N)=O (stereo not drawn),13,-9,0,-2,1,0.9
Cc1ccc(CNC(=O)CSc2ccc(-c3ccco3)nn2)cc1,3,-15,-4,63*,0.8,0.8
C=CCc1cc(Cl)ccc1OCCOCCN(C)C,25,11,-3,100*,0.9,0.9
Cc1ccc(CN2C(=O)c3ccccc3NC23CCN(Cc2ccccc2)CC3)cc1,9,-188,-60,96*,0.9,0.9
Cc1ccc2ccc(C(Nc3ccccn3)c3ccccc3)c(O)c2n1 (stereo not drawn),-12,-18,2,100*,0.9,0.9
CCc1ccc(-c2cc(C(=O)N/N=C/c3ccccn3)[nH]n2)cc1,-11,-13,20,74*,1,1
SMILES,WT yeast gro inh,Calpain2 inh,Rad51 HR inh,L major viab,PMI activator,PMI act hi M6P
COc1cccc(CC2(CO)CCN(CC3=CC[C@H]4C[C@@H]3C4(C)C)CC2)c1,-3,-21,4,88*,1.1,1.1
CC(Oc1ccccc1)C(=O)Nc1nnc(C2CCCCC2)s1 (stereo not drawn),13,-10,-3,-5,1,0.9
COc1ccc(NC(=O)c2cncc(Br)c2)cc1S(=O)(=O)N1CCCCC1,16,-2,-1,73*,1,1
CCOC(=O)CN(c1ccccn1)S(=O)(=O)c1ccc(OC)cc1,6,-91,·,-3,1,1.1
CCOC(=O)c1c(C=O)c2sc(C)cc2n1C,6,-250,6,-8,0.9,0.9
O=C(Nc1nnc(C2CC2)s1)C1Cc2ccccc2CN1S(=O)(=O)c1ccccc1F (stereo not drawn),-18,19,-2,100*,0.7,0.7
Cc1ccccc1C([O-])=Nc1ccc[n+](-c2nc3ccccc3nc2NS(=O)(=O)c2ccccc2)c1,·,-22,2,·,·,·
Cc1c(C=N)c(O)n(C)c(=O)c1C#N,·,24,-5,·,·,·
CCn1cc(CN2CCCC(C(=O)c3ccc(-c4ccccc4)cc3)C2)cn1 (stereo not drawn),21,-1,·,86*,1,1.1
O=C(Nc1ccccc1)c1cc2n(n1)C(C(F)(F)F)CC(C1CC1)N2 (stereo not drawn),7,15,-2,7,1,1
Cc1ccc(OCCNC(=O)/C=C/c2ccc([N+](=O)[O-])cc2)cc1C,17,14,0,-2,0.8,0.9
CN(C1CCCC1)C1CCN(C(=O)CNC(=O)/C=C/c2ccc(F)cc2)CC1,-14,-4,3,4,0.9,0.9
COc1ccc(N=Nc2nc3ccc(Br)cc3n2C)cc1,11,-5,·,-4,1.4,2.2*
COCc1cnc(C)nc1N,-18,15,8,-6,1.2,1.1
CC(=O)c1ccc(OC(=O)CCN2c3ccccc3Sc3ccccc32)cc1,61*,3,5,53*,1,1
COc1ccc(OC)c(-c2c3cc(O)c(=O)cc-3oc3cc(O)c(O)cc23)c1,58*,37,-150,-9,0.4,0.4
CC(C)(C)C1CCC2(CC1)NC(=S)N(c1ccccc1)N2 (stereo not drawn),41,22,5,58*,1.7,2.8*
COC(=O)COc1ccc(S(=O)(=O)NCCC2=CCCCC2)cc1,-2,45,8,-4,0.9,0.9
CC1=C(C)/C(=N\OS(=O)(=O)c2ccccc2)C=CC1=O,80*,-115,2,101*,0.2,0.5
N#Cc1ccc(COC(=O)c2ccccn2)cc1,-7,-8,0,-1,1,1
CCCCOc1ccc(C(=O)Nc2ccc(SC(F)F)cc2)cc1OC,-21,17,-2,71*,1,1
Cc1cc(C)c(C)c(S(=O)(=O)NC(C(=O)O)C(C)C)c1C (stereo not drawn),-8,-38,0,5,1.4,1.3
